Experimental data from ChEMBL document CHEMBL5136969, “A niclosamide-tobramycin hybrid adjuvant potentiates cefiderocol against P. aeruginosa” (2021).
In brackets after ≈: the same amount, converted by molar mass. Activity calls are given as the source filed them. The rule behind the calls is not given here.

Columns and labels:
Acinetobacter baumannii [1] = experiment: Antibacterial activity against Acinetobacter baumannii ATCC 17978 assessed as potentiation of cefiderocol antibacterial activity by measuring FIC after 18 hrs by microbroth dilution method; format: functional
Method in brief: (§1)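 Checkerboard in Mueller-Hinton broth: cefiderocol 2-fold diluted on one axis, adjuvant 2-fold on the other. Overnight cultures were adjusted to 0.5 McFarland in saline, diluted 1:50 in MHB, and inoculated at about 5 × 10^5 CFU/mL. Incubation was 18 h at 37 °C. Turbidity was read visually and confirmed at 590 nm. FIC index = FIC of antibiotic + FIC of adjuvant; ≤0.5 synergy, >4 antagonism.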

Pseudomonas aeruginosa [2] = experiment: Potentiation of minocycline-induced antibiotic activity against Pseudomonas aeruginosa PAO1 assessed as MIC fold reduction at 8 ug/ml after 18 hrs by microbroth dilution method; format: functional; conditions: dose 8 µg/ml
Method in brief: (§2)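 Adjuvant held at a fixed 8 μg/mL while the antibiotic was 2-fold serially diluted in Mueller-Hinton broth (MHB), per CLSI microbroth dilution. Overnight cultures were adjusted in saline to 0.5 McFarland, then diluted 1:50 in MHB to about 5 × 10^5 CFU/mL final, and incubated 18 h at 37 °C. MIC was the lowest concentration with no visible turbidity, confirmed at 590 nm. Fold potentiation = MIC alone / MIC with adjuvant.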

Klebsiella pneumoniae [3] = experiment: Antibacterial activity against Klebsiella pneumoniae KP113254 assessed as reduction in bacterial growth after 18 hrs by microbroth dilution method; format: functional
Method in brief: (§3)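 CLSI broth microdilution. Overnight cultures were adjusted in saline to 0.5 McFarland, diluted 1:50 in Mueller-Hinton broth (MHB), and inoculated at about 5 × 10^5 CFU/mL. Agents were 2-fold serially diluted in MHB, mixed 1:1 with inoculum, and held at 37 °C for 18 h. MIC was the lowest concentration with no visible turbidity, confirmed at 590 nm.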

Pseudomonas aeruginosa [4] = experiment: Potentiation of moxifloxacin-induced antibiotic activity against Pseudomonas aeruginosa PAO1 assessed as reduction in microbial growth at 8 ug/ml up to 24 hrs by microbroth dilution method; format: functional; conditions: dose 8 µg/ml
Pseudomonas aeruginosa [5] = experiment: Potentiation of niclosamide-induced antibiotic activity against Pseudomonas aeruginosa PAO1 assessed as MIC fold reduction at 8 ug/ml after 18 hrs by microbroth dilution method; format: functional; conditions: dose 8 µg/ml
Acinetobacter baumannii [6] = experiment: Antibacterial activity against Acinetobacter baumannii AB031 assessed as potentiation of cefiderocol antibacterial activity by measuring FIC after 18 hrs by microbroth dilution method; format: functional; method in brief: as §1
Pseudomonas aeruginosa [7] = experiment: Antibacterial activity against […] Pseudomonas aeruginosa PAO1 assessed as reduction in bacterial growth after 18 hrs by microbroth dilution method; format: functional
Method in brief: (§4)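 Broth microdilution per CLSI in Mueller-Hinton broth (MHB). Overnight cultures were adjusted to 0.5 McFarland in saline, diluted 1:50 in MHB, and added at about 5 × 10^5 CFU/mL final to equal volumes of 2-fold serial dilutions of agent. Incubation was 18 h at 37 °C. MIC was the lowest concentration with no visible turbidity, confirmed by absorbance at 590 nm.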

Escherichia coli [8] = experiment: Potentiation of moxifloxacin-induced antibiotic activity against Escherichia coli ATCC 25922 assessed as MIC fold reduction at 8 ug/ml after 18 hrs by microbroth dilution method; format: functional; conditions: dose 8 µg/ml; method in brief: as §2
Acinetobacter baumannii [9] = experiment: Antibacterial activity against Acinetobacter baumannii ATCC 17978 assessed as reduction in bacterial growth after 18 hrs in presence of cefiderocol by microbroth dilution method; format: functional; method in brief: as §1
Pseudomonas aeruginosa [10] = experiment: Potentiation of fosfomycin-induced antibiotic activity against Pseudomonas aeruginosa PAO1 assessed as MIC fold reduction at 8 ug/ml after 18 hrs by microbroth dilution method; format: functional; conditions: dose 8 µg/ml; method in brief: as §2
Acinetobacter baumannii [11] = experiment: Potentiation of cefotaxime-induced antibiotic activity against Acinetobacter baumannii ATCC 17978 assessed as MIC fold reduction at 8 ug/ml after 18 hrs by microbroth dilution method; format: functional; conditions: dose 8 µg/ml
Method in brief: (§5)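 Initial screen in MHB using a fixed 8 μg mL−1 of adjuvant combined with each antibiotic under 2-fold dilution. Broth microdilution used about 5 × 10^5 CFU/mL at 37 °C for 18 h, with visible turbidity read and confirmed at 590 nm. Fold-potentiation = antibiotic MIC alone ÷ antibiotic MIC with adjuvant.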

Pseudomonas aeruginosa [12] = experiment: Antibacterial activity against MDR clinical isolate Pseudomonas aeruginosa PA86052 assessed as reduction in bacterial growth after 18 hrs by microbroth dilution method; format: functional; method in brief: as §3
Acinetobacter baumannii [13] = experiment: Potentiation of novobiocin-induced antibiotic activity against Acinetobacter baumannii ATCC 17978 assessed as MIC fold reduction at 8 ug/ml after 18 hrs by microbroth dilution method; format: functional; conditions: dose 8 µg/ml
Pseudomonas aeruginosa [14] = experiment: Potentiation of novobiocin-induced antibiotic activity against Pseudomonas aeruginosa PAO1 assessed as MIC fold reduction at 8 ug/ml after 18 hrs by microbroth dilution method; format: functional; conditions: dose 8 µg/ml
Escherichia coli [15] = experiment: Potentiation of minocycline-induced antibiotic activity against Escherichia coli ATCC 25922 assessed as MIC fold reduction at 8 ug/ml after 18 hrs by microbroth dilution method; format: functional; conditions: dose 8 µg/ml; method in brief: as §2
Escherichia coli [16] = experiment: Potentiation of linezolid-induced antibiotic activity against Escherichia coli ATCC 25922 assessed as MIC fold reduction at 8 ug/ml after 18 hrs by microbroth dilution method; format: functional; conditions: dose 8 µg/ml; method in brief: as §2
Escherichia coli [17] = experiment: Potentiation of pleuromutilin-induced antibiotic activity against Escherichia coli ATCC 25922 assessed as MIC fold reduction at 8 ug/ml after 18 hrs by microbroth dilution method; format: functional; conditions: dose 8 µg/ml
Pseudomonas aeruginosa [18] = experiment: Potentiation of ceftolozane-induced antibiotic activity against […] Pseudomonas aeruginosa PAO1 assessed as MIC fold reduction at 8 ug/ml after 18 hrs by microbroth dilution method; format: functional, organism-based; conditions: dose 8.0 µg/ml; method in brief: as §2
Klebsiella pneumoniae [19] = experiment: Antibacterial activity against Klebsiella pneumoniae KP116381 assessed as reduction in bacterial growth after 18 hrs in presence of cefiderocol by microbroth dilution method; format: functional
Method in brief: (§6)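 Checkerboard in MHB. Cefiderocol was 2-fold serially diluted along one axis and the adjuvant along the other. Inoculum was prepared from 0.5 McFarland saline suspensions diluted 1:50 in MHB, giving about 5 × 10^5 CFU/mL final. Plates ran 18 h at 37 °C, with turbidity confirmed at 590 nm. FIC = combination MIC ÷ MIC alone for each agent, and FIC index = sum of both. Interpretation: ≤0.5 synergy, >0.5–4 additive, >4 antagonism.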

Pseudomonas aeruginosa [20] = experiment: Antibacterial activity against […] Pseudomonas aeruginosa PAO1 assessed as reduction in bacterial growth after 18 hrs in presence of cefiderocol by microbroth dilution method; format: functional; method in brief: as §6
Acinetobacter baumannii [21] = experiment: Potentiation of cefiderocol-induced antibiotic activity against Acinetobacter baumannii ATCC 17978 assessed as MIC fold reduction at 8 ug/ml after 18 hrs by microbroth dilution method; format: functional; conditions: dose 8 µg/ml; method in brief: as §5
Pseudomonas aeruginosa [22] = experiment: Antibacterial activity against MDR clinical isolate Pseudomonas aeruginosa PA88949 assessed as reduction in bacterial growth after 18 hrs by microbroth dilution method; format: functional; method in brief: as §4
Pseudomonas aeruginosa [23] = experiment: Potentiation of cefotaxime-induced antibiotic activity against MDR clinical isolate Pseudomonas aeruginosa PA260 assessed as MIC fold reduction at 8 ug/ml after 18 hrs by microbroth dilution method; format: functional, organism-based; conditions: dose 8.0 µg/ml; method in brief: as §5
Escherichia coli [24] = experiment: Antibacterial activity against Escherichia coli 94393 assessed as reduction in bacterial growth after 18 hrs by microbroth dilution method; format: functional
Method in brief: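 CLSI microbroth dilution in MHB. Overnight cultures were adjusted to 0.5 McFarland in saline, diluted 1:50, and inoculated at about 5 × 10^5 CFU/mL. Agents were 2-fold serially diluted and incubated 18 h at 37 °C. MIC is the lowest concentration without visible turbidity, confirmed by absorbance at 590 nm. Medium with and without cells served as controls.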

Compound: NC[C@H]1O[C@H](O[C@H]2[C@H](OCCCCc3cn(-c4ccc(NC(=O)c5cc(Cl)ccc5O)cc4)nn3)[C@@H](O[C@H]3O[C@H](CO)[C@@H](O)[C@H](N)[C@H]3O)[C@H](N)C[C@@H]2N)[C@H](N)C[C@@H]1O
- FIC (Acinetobacter baumannii [1]): 0.25
- fold change (FC) (Pseudomonas aeruginosa [2]): 4
- MIC (Klebsiella pneumoniae [3]): > 128 µg/mL
- Activity (Pseudomonas aeruginosa [4]): >3 log10CFU/ml
- fold change (FC) (Pseudomonas aeruginosa [5]): 4
- FIC (Acinetobacter baumannii [6]): 0.5
- MIC (Pseudomonas aeruginosa [7]): 64 µg/mL (≈ 76.5 µM)
- fold change (FC) (Escherichia coli [8]): 4
- MIC (Acinetobacter baumannii [9]): 16 µg/mL
- fold change (FC) (Pseudomonas aeruginosa [10]): 4
- fold change (FC) (Acinetobacter baumannii [11]): 4
- MIC (Pseudomonas aeruginosa [12]): > 128 µg/mL
- fold change (FC) (Acinetobacter baumannii [13]): 4
- fold change (FC) (Pseudomonas aeruginosa [14]): 4
- fold change (FC) (Escherichia coli [15]): 4
- fold change (FC) (Escherichia coli [16]): 4
- fold change (FC) (Escherichia coli [17]): 4
- Activity (Pseudomonas aeruginosa [18]): Active
- MIC (Klebsiella pneumoniae [19]): 0.25 µg/mL
- MIC (Pseudomonas aeruginosa [20]): 0.5 µg/mL
- fold change (FC) (Acinetobacter baumannii [21]): 4
- MIC (Pseudomonas aeruginosa [22]): > 128 µg/mL
- Activity (Pseudomonas aeruginosa [23]): Active
- MIC (Escherichia coli [24]): > 128 µg/mL
